{
  "source": "paper PMC4188730",
  "about": "(European journal of medicinal chemistry, 2014)",
  "key": {"[1]": {"tested_on": "HDAC isoforms", "conditions": "cited from earlier work"}, "[2]": {"tested_on": "HCT116 colorectal cancer cell line", "assay": "Cytoproliferation", "assay_type": "cell-based", "conditions": "for effect on cell growth: HCT116, 96 hours, up to the highest concentration tested, 5 μM; for effect on cytoproliferation at lower concentrations: HCT116, 0.01, 0.1 and 1.0 nM (data not shown)", "method_in_brief": "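HCT116 colorectal carcinoma cells seeded at 3×10⁴ cells/well in quadruplicate, attached overnight. Medium then replaced with fresh medium containing test compound; incubated 96 hours at 37 °C, 5% CO₂. CellTiter 96 One Solution MTS reagent added for 1.5 h at 37 °C, absorbance read at 490 nm. Points are mean of two experiments, 4 replicates each, with SEM.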"}, "[3]": {"tested_on": "global H3K9 acetylation in HCT116 cells", "assay": "Western blot of global histone H3K9 acetylation", "assay_type": "cell-based", "conditions": "HCT116, 24 hours, 100 nM and 1 μM; for induction of global H3K9 (H3) acetylation: 10 nM; for concentration at which increase of global H3K9 acetylation was observed: tested at 10 nM", "method_in_brief": "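HCT116 cells exposed 24 hours to test compound at 10 nM, 100 nM or 1 μM, or to DMSO. Lysed in RIPA buffer (50 mmol/L Tris-HCl, 1% NP-40, 0.25% deoxycholate, 150 mmol/L NaCl, 50 mmol/L NaF). Protein quantified by DC assay, 30 μg/lane run on SDS-PAGE. Blots probed for acetyl-H3 with β-actin loading control, detected by dye-conjugated secondaries on infrared scanner.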"}, "[4]": {"biological_target": "T1, recombinant HDAC6 (Homo sapiens, UniProt Q9UBN7)", "T1 sequence (Q9UBN7 1-1215)": "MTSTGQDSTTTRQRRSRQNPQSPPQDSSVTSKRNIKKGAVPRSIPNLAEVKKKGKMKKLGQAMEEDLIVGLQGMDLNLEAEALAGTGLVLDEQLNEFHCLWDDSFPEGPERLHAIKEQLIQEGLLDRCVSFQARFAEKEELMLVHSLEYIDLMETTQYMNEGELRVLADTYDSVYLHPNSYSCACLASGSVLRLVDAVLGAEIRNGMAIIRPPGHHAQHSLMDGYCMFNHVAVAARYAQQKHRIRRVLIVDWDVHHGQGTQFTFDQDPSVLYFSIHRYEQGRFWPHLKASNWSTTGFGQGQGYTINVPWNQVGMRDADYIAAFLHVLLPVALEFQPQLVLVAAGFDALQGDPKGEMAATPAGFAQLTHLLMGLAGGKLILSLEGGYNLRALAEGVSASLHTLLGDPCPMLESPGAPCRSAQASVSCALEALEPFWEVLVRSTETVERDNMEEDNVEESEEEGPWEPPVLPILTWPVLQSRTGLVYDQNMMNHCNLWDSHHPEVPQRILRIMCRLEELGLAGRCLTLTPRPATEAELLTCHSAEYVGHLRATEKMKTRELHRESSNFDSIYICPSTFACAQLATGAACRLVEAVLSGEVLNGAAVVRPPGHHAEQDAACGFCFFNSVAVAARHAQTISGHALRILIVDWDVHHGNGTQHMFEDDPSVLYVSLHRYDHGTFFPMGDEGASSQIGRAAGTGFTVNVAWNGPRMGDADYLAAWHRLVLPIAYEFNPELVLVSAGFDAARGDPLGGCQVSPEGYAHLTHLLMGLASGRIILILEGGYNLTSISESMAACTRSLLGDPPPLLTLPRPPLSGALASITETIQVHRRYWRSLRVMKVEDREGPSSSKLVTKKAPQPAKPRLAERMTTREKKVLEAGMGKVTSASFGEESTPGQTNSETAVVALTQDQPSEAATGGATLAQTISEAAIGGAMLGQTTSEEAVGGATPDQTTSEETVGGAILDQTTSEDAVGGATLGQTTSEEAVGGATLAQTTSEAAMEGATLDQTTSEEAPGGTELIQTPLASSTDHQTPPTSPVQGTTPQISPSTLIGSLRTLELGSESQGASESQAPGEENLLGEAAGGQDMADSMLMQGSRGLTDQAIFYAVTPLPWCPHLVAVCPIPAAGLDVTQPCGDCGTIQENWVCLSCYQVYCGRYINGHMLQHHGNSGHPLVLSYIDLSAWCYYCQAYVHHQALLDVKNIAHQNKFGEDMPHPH", "assay": "Fluorimetric HDAC activity assay, recombinant HDAC6", "assay_type": "biochemical", "conditions": "0–5 μM"}, "[5]": {"biological_target": "recombinant HDAC1 (Homo sapiens, UniProt Q13547)", "sequence (Q13547 whole entry)": "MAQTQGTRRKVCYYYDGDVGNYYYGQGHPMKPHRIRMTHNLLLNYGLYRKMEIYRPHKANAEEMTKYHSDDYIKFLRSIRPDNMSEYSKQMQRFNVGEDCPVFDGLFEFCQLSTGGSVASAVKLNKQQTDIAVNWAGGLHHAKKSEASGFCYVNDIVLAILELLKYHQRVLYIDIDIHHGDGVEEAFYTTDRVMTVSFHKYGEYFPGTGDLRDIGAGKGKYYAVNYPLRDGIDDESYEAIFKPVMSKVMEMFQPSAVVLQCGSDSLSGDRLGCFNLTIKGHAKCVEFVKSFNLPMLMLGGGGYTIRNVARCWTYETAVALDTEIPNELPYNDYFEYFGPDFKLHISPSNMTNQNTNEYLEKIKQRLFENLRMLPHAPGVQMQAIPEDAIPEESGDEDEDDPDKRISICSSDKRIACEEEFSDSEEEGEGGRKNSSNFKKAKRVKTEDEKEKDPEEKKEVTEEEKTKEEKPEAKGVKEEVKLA", "assay": "Fluorimetric HDAC activity assay, recombinant HDAC1", "assay_type": "biochemical", "conditions": "at 0.1 μM, 1 hour"}, "[6]": {"tested_on": "human cancer cells", "conditions": "cited from earlier work"}},
  "note": "“Also recorded” adds a separate entry of the source.",
  "data": [
    {"compound": "CCCCCCCC(=O)SCCC=CC1CC(=O)NCc2nc(cs2)C2=NC(C)(CS2)C(=O)NC(C(C)C)C(=O)O1", "note": "(single isomer, unassigned) [enantiomer of largazole]", "values": [
      {"measurement": "potency in inhibiting HDAC isoforms relative to largazole", "setting": "[1]", "result": "three times less potent"}
    ]},
    {"compound": "CCCCCCCC(=O)SCC/C=C/[C@@H]1CC(=O)NCc2nc(cs2)C2=N[C@](C)(CS2)C(=O)N[C@@H](C(C)C)C(=O)O1", "note": "[Analogue 12]", "values": [
      {"measurement": "effect on cell growth", "setting": "[2]", "result": "minimal effect"},
      {"measurement": "induction of global H3K9 (H3) acetylation", "setting": "[3]", "result": "very little induction; also recorded: slight increase; also recorded: no change; also recorded: slight induction"}
    ]},
    {"compound": "CCCCCCCC(=O)SCC/C=C/[C@@H]1CC(=O)NCc2nc(cs2)C2=N[C@@](C)(CS2)C(=O)N[C@H](Cc2cccc3ccccc23)C(=O)O1", "note": "[Analogue 16a]", "values": [
      {"measurement": "HDAC6 specific inhibition (comparison among analogues)", "setting": "[4]", "result": "least amount"},
      {"measurement": "effect on cell growth", "setting": "[2]", "result": "minimal effect; also recorded: no effect"},
      {"measurement": "induction of global H3K9 (H3) acetylation", "setting": "[3]", "result": "very little induction; also recorded: no change; also recorded: failed to induce"}
    ]},
    {"compound": "C=CCC1NC(=O)C2(C)CSC(=N2)c2csc(n2)CNC(=O)CC(C=CCCSC(=O)CCCCCCC)OC1=O", "note": "(stereo not shown) [Analogue 16b]", "values": [
      {"measurement": "effect on cytoproliferation at lower concentrations", "setting": "[2]", "result": "No significant effect"},
      {"measurement": "effect on cell growth", "setting": "[2]", "result": "significant effect"},
      {"measurement": "induction of global H3K9 (H3) acetylation", "setting": "[3]", "result": "greatest induction; also recorded: robust induction"},
      {"measurement": "concentration at which increase of global H3K9 acetylation was observed", "setting": "[3]", "result": 100, "unit": "nM"}
    ]},
    {"compound": "CCCCCCCC(=O)SCC/C=C/[C@@H]1CC(=O)NCc2nc(cs2)C2=N[C@@](C)(CS2)C(=O)N[C@@H](Cc2cccc3ccccc23)C(=O)O1", "note": "[Analogue 16c]", "values": [
      {"measurement": "inhibition of HDAC1 activity", "setting": "[5]", "result": "about 15%"},
      {"measurement": "effect on cytoproliferation at lower concentrations", "setting": "[2]", "result": "No significant effect"},
      {"measurement": "effect on cell growth", "setting": "[2]", "result": "significant effect"},
      {"measurement": "induction of global H3K9 (H3) acetylation", "setting": "[3]", "result": "greatest induction; also recorded: robust induction"},
      {"measurement": "concentration at which increase of global H3K9 acetylation was observed", "setting": "[3]", "result": 10, "unit": "nM"}
    ]},
    {"compound": "CCCCCCCC(=O)SCCC=CC1CC(=O)NCc2nc(cs2)C2=NC(C)(CS2)C(=O)NC(C(C)C)C(=O)O1", "note": "(stereo not shown) [C-2 epimer of largazole]", "values": [
      {"measurement": "inhibitory potency against HDAC isoforms", "setting": "[1]", "result": "sub-micromolar"}
    ]},
    {"compound": "CCCCCCCC(=O)SCCC=CC1CC(=O)NCc2nc(cs2)C2=NC(C)(CS2)C(=O)NC(Cc2ccc(O)cc2)C(=O)O1", "note": "[L-tyrosine analogue]", "values": [
      {"measurement": "selectivity toward human cancer cells over normal cells", "setting": "[6]", "result": 100, "unit": "fold"}
    ]},
    {"compound": "CCCCCCCC(=O)SCC/C=C/[C@@H]1CC(=O)NCc2nc(cs2)C2=N[C@@](C)(CS2)C(=O)N[C@@H](C(C)C)C(=O)O1", "note": "[largazole, reference compound]", "values": [
      {"measurement": "GI50", "setting": "[2]; Homo sapiens, HCT-116, 96 h", "result": "< 10", "unit": "nM"},
      {"measurement": "concentration at which increase of global H3K9 acetylation was observed", "setting": "[3]", "result": 10, "unit": "nM"}
    ]}
  ]
}
